# Experimental data collected from several papers.
# Compare with care: the assays were run in different laboratories.
# Cnr2: Cannabinoid receptor 2 (Cnr2, Mus musculus, UniProt P47936)
# PDGFRA: Platelet-derived growth factor receptor alpha (PDGFRA, Homo sapiens, UniProt P16234)
# G protein-coupled receptor 88: G protein-coupled receptor 88 (Homo sapiens, UniProt Q9GZN0)
# CDK13: Cyclin-dependent kinase 13 (CDK13, Homo sapiens, UniProt Q14004)
SMILES,target,test,test system,setting,measurement,result
CC[C@H](NC(=O)OCc1ccccc1)C(=O)N[C@H](C(=O)N[C@@H](CC(C)C)C(=O)N(C)N(C#N)CCC(N)=O)C(C)(C)C,"Procathepsin L (CTSL, Homo sapiens, UniProt P07711)","enzyme activity, inhibitor",,,kon,17300 M⁻¹ s⁻¹
CCOC(=O)[C@](CC)(CCC[S+]([O-])CCOCCOCCNC(=O)OC(C)(C)C)NC(=O)c1ccc(C2CC2)c(Cc2ccc(F)cc2)n1 (stereo partly drawn),Cnr2,"cAMP, agonist",,,Emax,79%
C#Cc1n[nH]c2c(-c3cn([C@@H](C)c4ccccn4)c(=O)[nH]c3=O)cc(F)cc12,"Ephrin type-B receptor 1 (EPHB1, Homo sapiens, UniProt P54762)","enzyme activity, inhibitor",,0.1 µM,inhibition,1.8%
Cn1cc(-c2cc(F)cc(N3CCn4c(cc5c4CCCC5)C3=O)c2CO)cc(Nc2ccc(N3CCN(C4COC4)CC3)cn2)c1=O,PDGFRA,"enzyme activity, inhibitor",,0.1 µM,inhibition,23%
CCCCOc1ccc([C@@H](CO)C(=O)N[C@H](C)c2ccccc2)cc1,G protein-coupled receptor 88,"cAMP, agonist, TR-FRET",CHO,,Emax,100%
COc1ncccc1-c1cnn2ccc(N3CCN(C(=O)OC(C)C)CC3)nc12,PDGFRA,"binding, competition with immobilised ligand",,1 µM,remaining binding,100%
CC[C@H](C)COc1ccc([C@@H](CO)C(=O)N[C@H](C)c2ccccc2)cc1,G protein-coupled receptor 88,"cAMP, agonist, TR-FRET",,,Emax,88%
Nc1ncc(-c2nc(N3CCOCC3)nc(N3CCOCC3)n2)c(C(F)F)n1,"5'-AMP-activated protein kinase catalytic subunit alpha-1 (PRKAA1, Homo sapiens, UniProt Q13131)","cell-free assay, competition with immobilised ligand",,10 µM,remaining binding,91%
CCC[C@H](C)COc1ccc([C@@H](CO)C(=O)N[C@H](C)c2ccccc2)cc1,G protein-coupled receptor 88,"cAMP, agonist, TR-FRET",CHO,,Emax,97%
CCOC(=O)C(CC)(CCCSCCOCCOCCOCCNC(=O)OC(C)(C)C)NC(=O)c1ccc(C2CC2)c(Cc2ccc(F)cc2)n1 (stereo not drawn),Cnr2,"cAMP, agonist",,,Emax,87%
CCN1CCN(Cc2ccc(C(=O)Nc3ccc(C)c(Oc4ccc5c(c4)CC(=O)N5)c3)cc2C(F)(F)F)CC1,CDK13,"binding, competition with immobilised ligand",,1 µM,remaining binding,100%
Cc1nc2c(=O)n(C)c(=O)nc-2n(C)n1,"Protein disulfide-isomerase (P4HB, Homo sapiens, UniProt P07237)","thermal stability, DSF",,10 µM,ΔTm,-2.94 °C
Cc1nn(C)cc1-c1nc2c(N3CCN(Cc4ccc(Cl)cc4)CC3)c(Cl)cnc2[nH]1,CDK13,"binding, competition with immobilised ligand",,1 µM,remaining binding,77%
CCCC#Cc1ccc([C@@H](CO)C(=O)N[C@H](C)c2ccccc2)cc1,G protein-coupled receptor 88,"cAMP, agonist, TR-FRET",,,Emax,92%
Cn1cc(-c2cccc(N3CCc4c(sc5c4CC(C)(C)C5)C3=O)c2CO)cc(Nc2ccncn2)c1=O,"Platelet-derived growth factor receptor alpha (PDGFRA, Homo sapiens, UniProt P16234, T674I)","enzyme activity, inhibitor",,1 µM,inhibition,-4%
